Experimental data of several laboratories.
Protocols differ between the studies behind these lines.
Organism: Klebsiella pneumoniae
Observed: microbial growth

CCCCCCC#Cc1cncc(-c2nnc(SCc3ccc(C#N)cc3)n2C)c1
MIC: ≥ 20 µg/mL

CC(C)(O/N=C(\C(=O)N[C@@H]1C(=O)N2C(C(=O)[O-])=C(C[n+]3ccccc3)CS[C@H]12)c1csc(N)n1)C(=O)O
MIC (broth dilution; ATCC700603): 5 µM

Cc1c(CN(C)C(=O)/C=C/c2cnc3c(c2)CC(CCN)C(=O)N3)oc2ccccc12.Cl (stereo not drawn)
MIC (broth dilution; BAA2342): 16 µg/mL

CO[C@@H](C(N)=O)[C@H](NC(=O)c1ccc(NC(=O)c2ccc(C#N)cc2)cc1)C(=O)Nc1ccc(C(=O)Nc2ccc(C(=O)Nc3ccc(C(=O)O)cc3)c(O)c2OC(C)C)cc1
MIC (DSM30104): 8 µg/mL

C=C[C@]1(C)C[C@@H](OC(=O)CS[C@@H]2C[C@H]3CC[C@@H](C2)N3C)[C@]2(C)[C@H](C)CC[C@]3(CCC(=O)[C@H]32)[C@@H](C)[C@@H]1O
MIC (broth dilution; ATCC700603): 160 µM

CCCCCCC#Cc1cncc(-c2nnc(SCc3ccc([N+](=O)[O-])o3)n2C)c1
MIC: ≥ 20 µg/mL

CC(C)(O/N=C(\C(=O)N[C@@H]1C(=O)N2C(C(=O)[O-])=C(C[n+]3ccccc3)CS[C@H]12)c1csc(N)n1)C(=O)O
MIC (18 h; clinical isolate): > 128 µg/mL

NC1CCc2c1[nH]c1ccc(Cl)c(Cl)c21 (stereo not drawn)
MIC (broth dilution; ATCC10031): 8 µg/mL

O=C(O)c1cn(C2CC2)c2cc(N3CCNCC3)c(F)cc2c1=O
MIC (broth dilution; 24 h): 0.57 µM

C/C(=C\C(=O)OCCCCCCCCC(=O)O)C[C@@H]1OC[C@H](C[C@@H]2O[C@H]2[C@@H](C)[C@H](C)O)[C@@H](O)[C@H]1O
MIC (broth dilution; ATCC700603): 160 µM

CNC(C)C1CCC(N)C(OC2C(N)CC(N)C(OC3OCC(C)(O)C(NC)C3O)C2O)O1 (stereo not drawn)
MIC: 0.25 µg/mL

CNC(C)C1CCC(N)C(OC2C(N)CC(N)C(OC3OCC(C)(O)C(NC)C3O)C2O)O1 (stereo not drawn)
MIC (broth dilution; ATCC700603): 0.31 µM

O=C(Nc1ccc([N+](=O)[O-])cc1F)c1ccccc1O
MIC (broth dilution; BAA1705): > 64 µg/mL

O=C1NN=C(N=Cc2ccc(O)c(O)c2)C1=NNn1c(-c2ccccc2)nc2ccccc2c1=O
MIC (broth dilution; 24 h): 53.5 µM

O=C(Nc1ccc(S(=O)(=O)c2nccs2)cc1)c1cc(N=Nc2nccs2)ccc1O
MIC (broth dilution): 100 µg/mL

CC[C@H]1OC(=O)[C@H](C)C(=O)[C@H](C)[C@@H](O[C@@H]2O[C@H](C)C[C@H](N(C)C)[C@H]2O)[C@](C)(OC)C[C@@H](C)C(=O)[C@H](C)[C@H]2N(CCCCn3cnc(-c4cccnc4)c3)C(=O)O[C@]12C
MIC (broth dilution; ATCC700603): 40 µM

CO[C@H]1/C=C/O[C@@]2(C)Oc3c(C)c(O)c4c(O)c(c(/C=N/N5CCN(C)CC5)c(O)c4c3C2=O)NC(=O)/C(C)=C\C=C\[C@H](C)[C@H](O)[C@@H](C)[C@@H](O)[C@@H](C)[C@H](OC(C)=O)[C@@H]1C
MIC (ATCC13882): 16 µg/mL

CN(Cc1ccc2cc3c(c(O)c2c1)C(=O)C1=C(O)[C@]2(O)C(=O)C(C(N)=O)=C(O)[C@@H](N(C)C)[C@@H]2C[C@@H]1C3)c1ccccc1
MIC (broth dilution; ATCC13883): 32 µg/mL
